Data set [1] relates to Mycobacterium avium. Kind of data set: Antimycobacterial activity against Mycobacterium avium CNCTC My 330/88 after 21 days. It is filed as functional. The settings on record: CNCTC My 330/88, 504 h. The method, boiled down:
(§1)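 Broth dilution in Sula semisynthetic medium, compounds added as DMSO solutions at 250, 125, 62, 32, 16, 8, 4, 2 and 1. Strains came from the Czech National Collection of Type Cultures; the M. tuberculosis inoculum was diluted 10^-3. Cultures were incubated at 37 °C, and MIC was read after 7, 14 and 21 days.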

Data set [2] deals with Mycobacterium avium. Kind of data set: Antimycobacterial activity against Mycobacterium avium CNCTC My 330/88 after 14 days. It is filed as functional. To be noted: CNCTC My 330/88, 336 h. The method, boiled down: as §1
Data set [3] has as its system Mycobacterium tuberculosis. The data set can be described thus: Antimycobacterial activity against Mycobacterium tuberculosis CNCTC My 331/88 after 14 days. The class given is functional. To be noted: CNCTC My 331/88, 336 h. The method, boiled down: as §1
Data set [4] relates to Mycobacterium tuberculosis. Kind of data set: Antimycobacterial activity against Mycobacterium tuberculosis CNCTC My 331/88 after 21 days. It is filed as functional. The settings on record: CNCTC My 331/88, 504 h. The method, boiled down: as §1
Data set [5] relates to Mycobacterium kansasii. Kind of data set: Antimycobacterial activity against Mycobacterium kansasii isolate 6509/96 after 14 days. It is filed as functional. To be noted: isolate 6509/96, 336 h. Put shortly:
(§2)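 Compounds were added as DMSO solutions to Sula semisynthetic medium at 250, 125, 62, 32, 16, 8, 4, 2 and 1 µmol/L. Two M. kansasii strains were used: CNCTC My 235/80 and clinical isolate 6509/96, each with strain dilution 10^-4. Incubation was at 37 °C, and MIC was read at 7, 14 and 21 days.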

Data set [6] can be described thus: Lipophilicity, log K by HPLC. The class given is physicochemical. Put shortly:
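Capacity factors k were measured by RP-HPLC and log k was calculated from them.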

In data set [7] the test system is Mycobacterium kansasii. Kind of data set: Antimycobacterial activity against Mycobacterium kansasii isolate 6509/96 after 7 days. The class given is functional. To be noted: isolate 6509/96, 168 h. The method, boiled down:
as §2

Data set [8] concerns Mycobacterium kansasii. Kind of data set: Antimycobacterial activity against Mycobacterium kansasii CNCTC My 235/80 after 14 days. The class given is functional. To be noted: CNCTC My 235/80, 336 h. Put shortly:
as §2

The test system of data set [9] is Mycobacterium kansasii. The data set can be described thus: Antimycobacterial activity against Mycobacterium kansasii CNCTC My 235/80 after 7 days. To be noted: CNCTC My 235/80, 168 h. It is filed as functional. Put shortly:
as §2

Data set [10] deals with Mycobacterium kansasii. The data set can be described thus: Antimycobacterial activity against Mycobacterium kansasii CNCTC My 235/80 after 21 days. It is filed as functional. The settings on record: CNCTC My 235/80, 504 h. Put shortly:
as §2

For data set [11], the system named is Mycobacterium kansasii. Kind of data set: Antimycobacterial activity against Mycobacterium kansasii isolate 6509/96 after 21 days. The class given is functional. To be noted: isolate 6509/96, 504 h. Put shortly:
as §2

Converted amounts (≈) assume the structure as drawn.

Consider `CC(C)[C@@H](NC(=O)OCc1ccccc1)C(=O)Oc1ccc(Cl)cc1C(=O)Nc1ccc(Cl)c(Cl)c1`, for which the minimum inhibitory concentration (MIC) (commonly the least concentration at which growth counts as inhibited) in the data set on Mycobacterium avium [1] was found to be 16 µM (≈ 8.8 µg/mL); in the data set on Mycobacterium avium [2], 16 µM (≈ 8.8 µg/mL); in [3] it was 2 µM (≈ 1.1 µg/mL); in data set [4] it was 4 µM (≈ 2.2 µg/mL); against Mycobacterium kansasii [5] it was 8 µM (≈ 4.4 µg/mL); in the data set on Mycobacterium kansasii [7] it was 8 µM (≈ 4.4 µg/mL). In addition, the minimum inhibitory concentration (MIC) against Mycobacterium kansasii [8] was determined as 4 µM (≈ 2.2 µg/mL); against Mycobacterium kansasii [9] it was 4 µM (≈ 2.2 µg/mL); in the data set on Mycobacterium kansasii [10], 8 µM (≈ 4.4 µg/mL); with Mycobacterium kansasii [11] it was 16 µM (≈ 8.8 µg/mL). The “log K” value in data set [6] is 1.1559.

Turning to `C[C@H](NC(=O)OCc1ccccc1)C(=O)Oc1ccc(Cl)cc1C(=O)Nc1cccc(Cl)c1`, the minimal inhibitory concentration (MIC) against Mycobacterium avium [1] was determined as 62.5 µM (≈ 30.5 µg/mL); against Mycobacterium avium [2] it was 32 µM (≈ 15.6 µg/mL); in data set [3], 4 µM (≈ 1.95 µg/mL); in data set [4], 8 µM (≈ 3.9 µg/mL); against Mycobacterium kansasii [5], 16 µM (≈ 7.8 µg/mL); against Mycobacterium kansasii [7], 8 µM (≈ 3.9 µg/mL). Also, the MIC in the data set with Mycobacterium kansasii [8], against Mycobacterium kansasii [9], against Mycobacterium kansasii [10] and against Mycobacterium kansasii [11] was 16 µM (≈ 7.8 µg/mL) throughout. In addition, the “log K” value in [6] was 0.6995.

Consider `O=C(CNC(=O)OCc1ccccc1)Oc1ccc(Cl)cc1C(=O)Nc1ccc(Cl)c(Cl)c1`, for which the MIC is 32 µM (≈ 16.2 µg/mL) with Mycobacterium avium [1]; 16 µM (≈ 8.12 µg/mL) with Mycobacterium avium [2]; 1 µM (≈ 0.508 µg/mL) in [3]; 2 µM (≈ 1.02 µg/mL) in data set [4]; 8 µM (≈ 4.06 µg/mL) with Mycobacterium kansasii [5]; 8 µM (≈ 4.06 µg/mL) with Mycobacterium kansasii [7]. The MIC in the data set with Mycobacterium kansasii [8] stood at 8 µM (≈ 4.06 µg/mL); in the data set on Mycobacterium kansasii [9] it was 8 µM (≈ 4.06 µg/mL); against Mycobacterium kansasii [10], 16 µM (≈ 8.12 µg/mL); in the data set with Mycobacterium kansasii [11], 8 µM (≈ 4.06 µg/mL). Also, the “log K” value in [6] is recorded as 0.8639.

Regarding `CC(C)[C@@H](NC(=O)OCc1ccccc1)C(=O)Oc1ccc(Cl)cc1C(=O)Nc1cccc(Cl)c1`, the minimum inhibitory concentration (MIC) was found to be 32 µM (≈ 16.5 µg/mL) in the data set on Mycobacterium avium [1]; 32 µM (≈ 16.5 µg/mL) in the data set on Mycobacterium avium [2]; 8 µM (≈ 4.12 µg/mL) in [3]; 8 µM (≈ 4.12 µg/mL) in data set [4]; 16 µM (≈ 8.25 µg/mL) against Mycobacterium kansasii [5]; 8 µM (≈ 4.12 µg/mL) with Mycobacterium kansasii [7]. For the same compound, the MIC against Mycobacterium kansasii [8] stood at 16 µM (≈ 8.25 µg/mL); with Mycobacterium kansasii [9], 8 µM (≈ 4.12 µg/mL); against Mycobacterium kansasii [10] it was 16 µM (≈ 8.25 µg/mL); with Mycobacterium kansasii [11], 16 µM (≈ 8.25 µg/mL). Also, the “log K” value in [6] was 0.8954.

As for `O=C(N[C@@H](Cc1ccccc1)C(=O)Oc1ccc(Cl)cc1C(=O)Nc1ccc(Cl)c(Cl)c1)OCc1ccccc1`, the minimal inhibitory concentration (MIC) turned out to be 32 µM (≈ 19.1 µg/mL) with Mycobacterium avium [1]; 16 µM (≈ 9.57 µg/mL) in the data set with Mycobacterium avium [2]; 2 µM (≈ 1.2 µg/mL) in data set [3]; 2 µM (≈ 1.2 µg/mL) in data set [4]; 8 µM (≈ 4.78 µg/mL) in the data set with Mycobacterium kansasii [5]; 8 µM (≈ 4.78 µg/mL) against Mycobacterium kansasii [7]. The minimum inhibitory concentration (MIC) in the data set on Mycobacterium kansasii [8] was 4 µM (≈ 2.39 µg/mL); against Mycobacterium kansasii [9] it was 4 µM (≈ 2.39 µg/mL); with Mycobacterium kansasii [10] it was 8 µM (≈ 4.78 µg/mL); in the data set with Mycobacterium kansasii [11], 8 µM (≈ 4.78 µg/mL). For the same compound, the “log K” value in data set [6] is recorded as 1.3056.

Consider `O=C(N[C@H](Cc1ccccc1)C(=O)Oc1ccc(Cl)cc1C(=O)Nc1cccc(Cl)c1)OCc1ccccc1`, for which the minimal inhibitory concentration (MIC) was found to be 32 µM (≈ 18 µg/mL) in the data set with Mycobacterium avium [1]; 16 µM (≈ 9.01 µg/mL) in the data set on Mycobacterium avium [2]; 4 µM (≈ 2.25 µg/mL) in data set [3]; 4 µM (≈ 2.25 µg/mL) in data set [4]; 16 µM (≈ 9.01 µg/mL) against Mycobacterium kansasii [5]; 8 µM (≈ 4.51 µg/mL) in the data set on Mycobacterium kansasii [7]. The minimum inhibitory concentration (MIC) against Mycobacterium kansasii [8] is 16 µM (≈ 9.01 µg/mL); in the data set on Mycobacterium kansasii [9], 8 µM (≈ 4.51 µg/mL); against Mycobacterium kansasii [10], 16 µM (≈ 9.01 µg/mL); in the data set with Mycobacterium kansasii [11], 16 µM (≈ 9.01 µg/mL). In data set [6], the “log K” value stood at 1.0476.

With `CC(C)[C@H](NC(=O)OCc1ccccc1)C(=O)Oc1cc(Cl)ccc1C(=O)Nc1ccc(Cl)cc1`, the minimal inhibitory concentration (MIC) against Mycobacterium avium [1] was 16 µM (≈ 8.25 µg/mL); with Mycobacterium avium [2], 16 µM (≈ 8.25 µg/mL); in [3] it was 4 µM (≈ 2.06 µg/mL); in [4], 8 µM (≈ 4.12 µg/mL); in the data set on Mycobacterium kansasii [5], 8 µM (≈ 4.12 µg/mL); in the data set with Mycobacterium kansasii [7], 4 µM (≈ 2.06 µg/mL). Further, the MIC against Mycobacterium kansasii [8] stood at 8 µM (≈ 4.12 µg/mL); in the data set on Mycobacterium kansasii [9], 4 µM (≈ 2.06 µg/mL); against Mycobacterium kansasii [10], 8 µM (≈ 4.12 µg/mL); against Mycobacterium kansasii [11], 16 µM (≈ 8.25 µg/mL). In data set [6], the “log K” value was found to be 0.8804.

Regarding `CC(C)[C@H](NC(=O)OCc1ccccc1)C(=O)Oc1ccc(Cl)cc1C(=O)Nc1ccc(Cl)c(Cl)c1`, the minimal inhibitory concentration (MIC) with Mycobacterium avium [1] is 32 µM (≈ 17.6 µg/mL); in the data set with Mycobacterium avium [2] it was 16 µM (≈ 8.8 µg/mL); in [3] it was 2 µM (≈ 1.1 µg/mL); in data set [4], 4 µM (≈ 2.2 µg/mL); in the data set on Mycobacterium kansasii [5], 8 µM (≈ 4.4 µg/mL); in the data set with Mycobacterium kansasii [7], 8 µM (≈ 4.4 µg/mL). The MIC against Mycobacterium kansasii [8] was found to be 4 µM (≈ 2.2 µg/mL); against Mycobacterium kansasii [9], 4 µM (≈ 2.2 µg/mL); in the data set with Mycobacterium kansasii [10] it was 8 µM (≈ 4.4 µg/mL); in the data set on Mycobacterium kansasii [11] it was 8 µM (≈ 4.4 µg/mL). Further, the “log K” value in data set [6] was 1.1567.

(Values after ChEMBL document CHEMBL1136894, “New antituberculotics originated from salicylanilides with promising in vitro activity against atypical mycobacterial strains” (Bioorg Med Chem, 2009).)
